Test results as given in ChEMBL document CHEMBL1687778, “Genetic determinants involved in the susceptibility of Pseudomonas aeruginosa to beta-lactam antibiotics” (2010).
Converted amounts (≈) assume the structure as drawn.

How the values were obtained:
Pseudomonas aeruginosa [1] = assay: Antimicrobial activity against Pseudomonas aeruginosa PA14 PA1195 harboring mutation in putative dimethylarginine dimethylaminohydrolase by Etest method; type: functional
Procedure, shortened: (§1)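 Overnight LB cultures (37°C) diluted in sterile 0.85% NaCl to about 1 × 10^7 CFU/ml. 100 µl spread on Mueller-Hinton agar, one Etest strip per plate, 18 h at 37°C. Ceftazidime, imipenem and meropenem tested. Wild-type PA14 plate included in each set. Each mutant verified in triplicate.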

Pseudomonas aeruginosa [2] = assay: Antimicrobial activity against Pseudomonas aeruginosa PA14 PA0402 harboring pyrB mutant gene by Etest method; type: functional; procedure, shortened: as §1
Pseudomonas aeruginosa [3] = assay: Antimicrobial activity against Pseudomonas aeruginosa PA14 PA3649 harboring mutation in putative membrane-associated zinc metalloprotease by Etest method; type: functional
Procedure, shortened: (§2)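 Etest MIC. Overnight LB cultures at 37°C were diluted in sterile 0.85% NaCl to about 1 × 10^7 CFU/ml. 100 µl was spread on Mueller-Hinton agar, one strip was placed per plate, and plates were incubated at 37°C for 18 h. Equal cell numbers were seeded per plate, and results were verified in triplicate. PA14 wild type was included in each set as a susceptibility control.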

Pseudomonas aeruginosa [4] = assay: Antimicrobial activity against Pseudomonas aeruginosa PA14 PA3520 harboring mutation in putative periplasmic metal-binding protein by Etest method; type: functional; procedure, shortened: as §2
Pseudomonas aeruginosa [5] = assay: Antimicrobial activity against Pseudomonas aeruginosa PA14 PA4007 harboring proA mutant gene by Etest method; type: functional; procedure, shortened: as §2
Pseudomonas aeruginosa [6] = assay: Antimicrobial activity against Pseudomonas aeruginosa PA14 PA1011 harboring mutation in putative lipoprotein by Etest method; type: functional; procedure, shortened: as §1
[7] = system: Pseudomonas aeruginosa PA14; assay: Activity of wild type Pseudomonas aeruginosa PA14 Beta-lactamase assessed as nitrocefin hydrolysis per mg of protein by spectrophotometry
Procedure, shortened: (§3)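 Cells grown to OD600 1.0, pelleted and resuspended in 0.1 M KH2PO4-Na2HPO4 pH 7.0. Crude extract made by two freeze-thaw cycles plus sonication on ice. β-Lactamase read as absorbance change at 485 nm with 50 µM nitrocefin in the same pH 7.0 phosphate buffer. Extract protein measured by BCA against a bovine serum albumin standard.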

Pseudomonas aeruginosa [8] = assay: Antimicrobial activity against Pseudomonas aeruginosa PA14 PA4269 harboring rpoC mutant gene by Etest method; type: functional; procedure, shortened: as §2
[9] = system: Pseudomonas aeruginosa PAO1; assay: Activity of Beta-lactamase in Pseudomonas aeruginosa PAO1 PA4020 harboring mpl mutant gene assessed as nitrocefin hydrolysis per mg of protein by spectrophotometry; procedure, shortened: as §3
Pseudomonas aeruginosa [10] = assay: Antimicrobial activity against Pseudomonas aeruginosa PA14 PA5003 harboring mutation in conserved hypothetical protein by Etest method; type: functional; procedure, shortened: as §2
Pseudomonas aeruginosa [11] = assay: Antimicrobial activity against Pseudomonas aeruginosa PA14 PA4459 harboring mutation in Conserved hypothetical protein by Etest method; type: functional; procedure, shortened: as §2
[12] = system: Pseudomonas aeruginosa PA14; assay: Activity of Beta-lactamase in Pseudomonas aeruginosa PA14 PA3047 harboring dacB mutant gene assessed as nitrocefin hydrolysis per mg of protein by spectrophotometry; procedure, shortened: as §3
Pseudomonas aeruginosa [13] = assay: Antimicrobial activity against Pseudomonas aeruginosa PA14 PA5192 harboring pckA mutant gene by Etest method; type: functional; procedure, shortened: as §2
[14] = system: Pseudomonas aeruginosa PAO1; assay: Activity of wild type Pseudomonas aeruginosa PAO1 Beta-lactamase assessed as nitrocefin hydrolysis per mg of protein by spectrophotometry; procedure, shortened: as §3
Pseudomonas aeruginosa [15] = assay: Antimicrobial activity against Pseudomonas aeruginosa PA14 PA0764 harboring mucB mutant gene by Etest method; type: functional; procedure, shortened: as §1
Pseudomonas aeruginosa [16] = assay: Antimicrobial activity against Pseudomonas aeruginosa PA14 PA3800 harboring mutation in conserved hypothetical protein by Etest method; type: functional; procedure, shortened: as §2
[17] = system: Pseudomonas aeruginosa PAO1; assay: Activity of Beta-lactamase in Pseudomonas aeruginosa PAO1 PA4522 harboring ampD mutant gene assessed as nitrocefin hydrolysis per mg of protein by spectrophotometry; procedure, shortened: as §3
Pseudomonas aeruginosa [18] = assay: Antimicrobial activity against Pseudomonas aeruginosa PA14 PA4109 harboring ampR mutant gene by Etest method; type: functional; procedure, shortened: as §2
Pseudomonas aeruginosa [19] = assay: Antimicrobial activity against Pseudomonas aeruginosa PA14 PA2023 harboring galU mutant gene by Etest method; type: functional; procedure, shortened: as §1
Pseudomonas aeruginosa [20] = assay: Antimicrobial activity against Pseudomonas aeruginosa PA14 PA5001 harboring mutation in conserved hypothetical protein by Etest method; type: functional; procedure, shortened: as §2
Pseudomonas aeruginosa [21] = assay: Antimicrobial activity against Pseudomonas aeruginosa PA14 PA14_43090 harboring mutation in hypothetical protein by Etest method; type: functional; procedure, shortened: as §1
Pseudomonas aeruginosa [22] = assay: Antimicrobial activity against Pseudomonas aeruginosa PA14 PA3721 harboring nalC mutant gene by Etest method; type: functional; procedure, shortened: as §2
Pseudomonas aeruginosa [23] = assay: Antimicrobial activity against Pseudomonas aeruginosa PA14 PA0908 harboring mutation in hypothetical protein by Etest method; type: functional; procedure, shortened: as §1
Pseudomonas aeruginosa [24] = assay: Antimicrobial activity against Pseudomonas aeruginosa PA14 PA3978 harboring mutation in hypothetical protein by Etest method; type: functional; procedure, shortened: as §2
Pseudomonas aeruginosa [25] = assay: Antimicrobial activity against Pseudomonas aeruginosa PA14 PA4088 harboring mutation in putative aminotransferase by Etest method; type: functional; procedure, shortened: as §2
Pseudomonas aeruginosa [26] = assay: Antimicrobial activity against Pseudomonas aeruginosa PA14 PA0958 harboring oprD mutant gene by Etest method; type: functional; procedure, shortened: as §1
Pseudomonas aeruginosa [27] = assay: Antimicrobial activity against Pseudomonas aeruginosa PA14 PA5000 harboring wapR mutant gene by Etest method; type: functional; procedure, shortened: as §2
Pseudomonas aeruginosa [28] = assay: Antimicrobial activity against Pseudomonas aeruginosa PA14 PA3620 harboring mutS mutant gene by Etest method; type: functional; procedure, shortened: as §2
Pseudomonas aeruginosa [29] = assay: Antimicrobial activity against Pseudomonas aeruginosa PA14 PA4069 harboring mutation in putative dTDP-4-rhamnose reductase-related protein by Etest method; type: functional; procedure, shortened: as §2
[30] = system: Pseudomonas aeruginosa PAO1; assay: Activity of Beta-lactamase in Pseudomonas aeruginosa PAO1 PA3047 harboring dacB mutant gene assessed as nitrocefin hydrolysis per mg of protein by spectrophotometry; procedure, shortened: as §3
Pseudomonas aeruginosa [31] = assay: Antimicrobial activity against Pseudomonas aeruginosa PA14 PA4748 harboring tpiA mutant gene by Etest method; type: functional; procedure, shortened: as §2
Pseudomonas aeruginosa [32] = assay: Antimicrobial activity against Pseudomonas aeruginosa PA14 PA5038 harboring aroB mutant gene by Etest method; type: functional; procedure, shortened: as §2
Pseudomonas aeruginosa [33] = assay: Antimicrobial activity against Pseudomonas aeruginosa PA14 PA0427 harboring oprM mutant gene by Etest method; type: functional; procedure, shortened: as §1
Pseudomonas aeruginosa [34] = assay: Antimicrobial activity against Pseudomonas aeruginosa PA14 PA2615 harboring ftsK mutant gene by Etest method; type: functional; procedure, shortened: as §1
Pseudomonas aeruginosa [35] = assay: Antimicrobial activity against Pseudomonas aeruginosa PA14 PA3818 harboring suhB mutant gene by Etest method; type: functional; procedure, shortened: as §2
Pseudomonas aeruginosa [36] = assay: Antimicrobial activity against Pseudomonas aeruginosa PA14 PA3145 harboring wbpL mutant gene by Etest method; type: functional; procedure, shortened: as §1
Pseudomonas aeruginosa [37] = assay: Antimicrobial activity against Pseudomonas aeruginosa PA14 PA4393 harboring mutation in putative permease by Etest method; type: functional; procedure, shortened: as §2
Pseudomonas aeruginosa [38] = assay: Antimicrobial activity against Pseudomonas aeruginosa PA14 PA1483 harboring cycH mutant gene by Etest method; type: functional; procedure, shortened: as §1

`CC(C)(O/N=C(\C(=O)N[C@@H]1C(=O)N2C(C(=O)[O-])=C(C[n+]3ccccc3)CS[C@H]12)c1csc(N)n1)C(=O)O` [CEFTAZIDIME] was tested, and the MIC (Pseudomonas aeruginosa [1]) was 0.5 µg/mL (≈ 0.915 µM), the MIC (Pseudomonas aeruginosa [2]) was 0.38 µg/mL (≈ 0.695 µM) and the MIC (Pseudomonas aeruginosa [3]) was 0.5 µg/mL (≈ 0.915 µM). It also gave an MIC (Pseudomonas aeruginosa [4]) of 1.5 µg/mL (≈ 2.74 µM), an MIC (Pseudomonas aeruginosa [5]) of 0.75 µg/mL (≈ 1.37 µM) and an MIC (Pseudomonas aeruginosa [6]) of 0.5 µg/mL (≈ 0.915 µM). For the same compound, the Activity [7] was 4.9 nmol/min, the MIC (Pseudomonas aeruginosa [8]) was 0.5 µg/mL (≈ 0.915 µM) and the Activity [9] was 168 nmol/min. The MIC (Pseudomonas aeruginosa [10]) was 3 µg/mL (≈ 5.49 µM), the MIC (Pseudomonas aeruginosa [11]) was 1.5 µg/mL (≈ 2.74 µM) and the Activity [12] was 110 nmol/min. For the same compound, the MIC (Pseudomonas aeruginosa [13]) was 0.5 µg/mL (≈ 0.915 µM), the Activity [14] was 6.9 nmol/min and the MIC (Pseudomonas aeruginosa [15]) was 0.75 µg/mL (≈ 1.37 µM). For the same compound, the MIC (Pseudomonas aeruginosa [16]) was 0.25 µg/mL (≈ 0.457 µM), the Activity [17] was 74 nmol/min and the MIC (Pseudomonas aeruginosa [18]) was 4 µg/mL (≈ 7.32 µM). The MIC (Pseudomonas aeruginosa [19]) was 3 µg/mL (≈ 5.49 µM), the MIC (Pseudomonas aeruginosa [20]) was 3 µg/mL (≈ 5.49 µM) and the MIC (Pseudomonas aeruginosa [21]) was 2 µg/mL (≈ 3.66 µM). The MIC (Pseudomonas aeruginosa [22]) was 1.5 µg/mL (≈ 2.74 µM), the MIC (Pseudomonas aeruginosa [23]) was 2 µg/mL (≈ 3.66 µM) and the MIC (Pseudomonas aeruginosa [24]) was 0.75 µg/mL (≈ 1.37 µM). For the same compound, the MIC (Pseudomonas aeruginosa [25]) was 0.25 µg/mL (≈ 0.457 µM), the MIC (Pseudomonas aeruginosa [26]) was 0.75 µg/mL (≈ 1.37 µM) and the MIC (Pseudomonas aeruginosa [27]) was 4 µg/mL (≈ 7.32 µM). The MIC (Pseudomonas aeruginosa [28]) was 2 µg/mL (≈ 3.66 µM), the MIC (Pseudomonas aeruginosa [29]) was 0.75 µg/mL (≈ 1.37 µM) and the Activity [30] was 274 nmol/min. For the same compound, the MIC (Pseudomonas aeruginosa [31]) was 1.5 µg/mL (≈ 2.74 µM), the MIC (Pseudomonas aeruginosa [32]) was 3 µg/mL (≈ 5.49 µM) and the MIC (Pseudomonas aeruginosa [33]) was 0.38 µg/mL (≈ 0.695 µM). The MIC (Pseudomonas aeruginosa [34]) was 0.25 µg/mL (≈ 0.457 µM), the MIC (Pseudomonas aeruginosa [35]) was 0.5 µg/mL (≈ 0.915 µM) and the MIC (Pseudomonas aeruginosa [36]) was 2 µg/mL (≈ 3.66 µM). The MIC (Pseudomonas aeruginosa [37]) was 0.75 µg/mL (≈ 1.37 µM) and the MIC (Pseudomonas aeruginosa [38]) was 0.5 µg/mL (≈ 0.915 µM).
